Reference: ChEMBL document CHEMBL1141165, “Novel 8-substituted dipyridodiazepinone inhibitors with a broad-spectrum of activity against HIV-1 strains resistant to non-nucleoside reverse transcriptase inhibitors” (J Med Chem, 2005)

Columns and labels:
[1] = target: T1, Human immunodeficiency virus type 1 reverse transcriptase (Human immunodeficiency virus 1, UniProt Q72547, K103N/Y181C); assay: Effective concentration towards HIV-1 K103N/Y181C mutant reverse transcriptase activity by 50% measured in cellular assay
In short: (§1)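 C8166 T-lymphocytes infected at MOI 0.001 with HIV-1 carrying wild-type or mutant RT, then grown 3 days with serial compound dilutions in RPMI 1640 + 10% FBS, 10 μg/mL gentamycin, 10 μM β-mercaptoethanol (also the diluent). Supernatant pooled from eight replica wells; extracellular p24 measured by HIV-1 p24 antigen kit.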

[2] = target: T2, Human immunodeficiency virus type 1 reverse transcriptase (Human immunodeficiency virus 1, UniProt Q72547); assay: Inhibitory activity of compound dissolved in DMSO was determined against HIV-1 wild type reverse transcriptase (1-2 nM) by using [3H]dGTP (71 nM) as substrate, 50 mM Tris/HCl buffer, pH 7.8, incubated for 1 h at 37 degrees C
In short: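 Wild-type RT preincubated 15 min at room temperature with inhibitor. Final reaction: Tris/HCl 50 mM pH 7.8, NaCl 60 mM, MgCl2 2 mM, DTT 6 mM, GSH 2 mM, Chaps 0.02%, DMSO 3%, poly rC 179 nM, biotin-dG15 18 nM, dGTP 288 nM, 3H-dGTP 71 nM, enzyme 1–2 nM, inhibitor 10 μM–0.5 nM. Run 1 h at 37 °C, EDTA-quenched, read with streptavidin SPA beads.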

[3] = target: T2, Human immunodeficiency virus type 1 reverse transcriptase; assay: Effective concentration towards HIV-1 wild type reverse transcriptase activity by 50% measured in cellular assay
In short: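 C8166 T-lymphocytes infected at MOI 0.001 with wild-type HIV-1, then cultured 3 days with serial compound dilutions in RPMI 1640 containing 10% FBS, gentamycin and 10 μM β-mercaptoethanol. Supernatants pooled from eight replicate wells. Extracellular p24 measured by antigen immunoassay.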

[4] = target: T1, Human immunodeficiency virus type 1 reverse transcriptase; assay: Inhibitory activity of compound dissolved in DMSO was determined against HIV-1 (K103N/Y181C) mutant reverse transcriptase (1-2 nM) by using [3H]-dGTP (71 nM) as substrate, 50 mM Tris/HCl buffer, pH 7.8, incubated for 1 hr at 37 degrees C
In short: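 RT at ≈3 nM preincubated 15 min at room temperature with inhibitor, then substrate added. Final mix: 50 mM Tris/HCl pH 7.8, 60 mM NaCl, 2 mM MgCl2, 6 mM DTT, 2 mM GSH, 0.02% Chaps, 3% DMSO, 179 nM poly rC, 18 nM biotin-dG15, 288 nM dGTP, 71 nM 3H-dGTP, 1–2 nM enzyme, inhibitor 10 μM–0.5 nM. Reaction 1 h at 37 °C, quenched with EDTA plus streptavidin SPA beads, CsCl added, scintillation counted.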

C8166 [5] = assay: Inhibition of HIV replication in T-lymphocyte cell line C8166 infected with K103N/L100I mutant reverse transcriptase upon incubation with the compound for 3 days; assay type: functional, Homo sapiens; in short: as §1
C8166 [6] = assay: Inhibition of HIV replication in T-lymphocyte cell line C8166 infected with V106A mutant reverse transcriptase upon incubation with the compound for 3 days; assay type: functional, Homo sapiens; in short: as §1
C8166 [7] = assay: Inhibition of HIV replication in T-lymphocyte cell line C8166 infected with K103N/P225H mutant reverse transcriptase upon incubation with the compound for 3 days; assay type: functional, Homo sapiens; in short: as §1
C8166 [8] = assay: Inhibition of HIV replication in T-lymphocyte cell line C8166 infected with K103N/V108I mutant reverse transcriptase upon incubation with the compound for 3 days; assay type: functional, Homo sapiens; in short: as §1
C8166 [9] = assay: Inhibition of HIV replication in T-lymphocyte cell line C8166 infected with Y188L mutant reverse transcriptase upon incubation with the compound for 3 days; assay type: functional, Homo sapiens; in short: as §1
in vitro = conditions: male, human, liver microsomes
Caco-2 = assay: Caco-2 permeability upon incubation at 37 degrees C for 180 minutes; assay type: functional, Homo sapiens
In short: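 Cells grown on 12-well Transwell membranes and exposed to test solution for 180 min at 37 °C. Receiving-side (basolateral, A to B) samples analysed by HPLC. Apparent permeability = (ΔQ/Δt)/(A·C0), where ΔQ/Δt is the transport rate, A the monolayer area and C0 the initial donor concentration.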

[10] = Clearance is determined in rat after intravenous administration at 1 mg/kg; assay type: ADME, organism-based; design: dose 1 mg/kg, route intravenous; conditions: in vivo
In short: (§2)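 Intravenous bolus at 1 mg/kg to overnight-fasted male Sprague-Dawley rats, beagle dogs or rhesus monkeys. Vehicle: N,N-dimethylacetamide/0.9% aqueous NaCl (30:70). Animals restrained during sampling. Plasma extracts analysed by HPLC. Parameters derived by noncompartmental analysis.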

[11] = Maximum concentration is determined in monkey after oral administration at 5 mg/kg; conditions: cercopithecidae, in vivo
[12] = Clearance is determined in monkey after intravenous administration 1 mg/kg; assay type: ADME, organism-based; design: dose 1 mg/kg, route intravenous; conditions: cercopithecidae, in vivo; in short: as §2
[13] = Steady state volume of distribution is determined in dog after intravenous administration 1 mg/kg; assay type: ADME, organism-based, Canis lupus familiaris; design: dose 1 mg/kg, route intravenous; conditions: in vivo, read-out: Vss; in short: as §2
Cytochrome P450 2D6 = Cytochrome P450 2D6 (Homo sapiens, UniProt P10635); assay: Inhibitory concentration (1.5 mM) against human CYP450 2D6 dissolved in acetonitrile/methanol
Chain of Cytochrome P450 2D6 (P10635 whole entry): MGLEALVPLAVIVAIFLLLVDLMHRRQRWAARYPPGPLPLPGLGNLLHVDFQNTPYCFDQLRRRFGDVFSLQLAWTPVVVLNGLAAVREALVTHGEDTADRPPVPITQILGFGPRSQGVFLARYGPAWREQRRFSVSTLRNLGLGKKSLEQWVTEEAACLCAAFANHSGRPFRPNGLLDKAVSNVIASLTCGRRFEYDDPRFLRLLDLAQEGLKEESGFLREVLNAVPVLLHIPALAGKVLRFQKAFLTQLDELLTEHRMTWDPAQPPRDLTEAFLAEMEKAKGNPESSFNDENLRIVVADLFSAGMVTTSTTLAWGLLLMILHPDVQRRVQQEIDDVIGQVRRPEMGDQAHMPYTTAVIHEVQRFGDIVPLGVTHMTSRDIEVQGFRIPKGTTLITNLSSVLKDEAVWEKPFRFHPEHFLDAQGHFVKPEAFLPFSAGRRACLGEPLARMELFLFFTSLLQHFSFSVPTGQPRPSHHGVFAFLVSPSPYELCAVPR

Cytochrome P450 3A4 [14] = target: T3, Cytochrome P450 3A4 (Homo sapiens, UniProt P08684)
T3 sequence (P08684 whole entry): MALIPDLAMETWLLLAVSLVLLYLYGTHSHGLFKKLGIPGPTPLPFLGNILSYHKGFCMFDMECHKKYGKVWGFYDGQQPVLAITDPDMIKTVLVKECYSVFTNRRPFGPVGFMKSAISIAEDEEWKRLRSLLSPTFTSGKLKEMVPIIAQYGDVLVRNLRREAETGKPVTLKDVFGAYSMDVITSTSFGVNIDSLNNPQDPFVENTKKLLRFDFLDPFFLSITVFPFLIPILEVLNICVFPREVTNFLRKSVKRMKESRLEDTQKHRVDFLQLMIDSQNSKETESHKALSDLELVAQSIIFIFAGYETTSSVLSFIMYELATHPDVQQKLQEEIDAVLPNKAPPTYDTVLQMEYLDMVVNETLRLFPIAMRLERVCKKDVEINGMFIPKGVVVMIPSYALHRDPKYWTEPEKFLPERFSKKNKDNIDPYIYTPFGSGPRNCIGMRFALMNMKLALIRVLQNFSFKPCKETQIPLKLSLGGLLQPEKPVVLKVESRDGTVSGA

[15] = Steady state volume of distribution is determined in monkey after intravenous administration at 1 mg/kg; assay type: ADME, organism-based; design: dose 1 mg/kg, route intravenous; conditions: cercopithecidae, in vivo, read-out: Vss; in short: as §2
[16] = Area under curve is determined in monkey after oral administration at 5 mg/kg; conditions: cercopithecidae, in vivo
[17] = Bioavailability is determined in dog after oral administration 5 mg/kg; conditions: in vivo
[18] = Area under curve is determined in dog after oral administration 5 mg/kg; conditions: in vivo
[19] = Area under curve is determined in rat after oral administration at 5 mg/kg; conditions: in vivo
Cytochrome P450 1A2 = target: T4, Cytochrome P450 1A2 (Homo sapiens, UniProt P05177); assay: Inhibitory concentration (1.5 mM) against human CYP450 1A2 dissolved in acetonitrile/methanol
T4 sequence (P05177 whole entry): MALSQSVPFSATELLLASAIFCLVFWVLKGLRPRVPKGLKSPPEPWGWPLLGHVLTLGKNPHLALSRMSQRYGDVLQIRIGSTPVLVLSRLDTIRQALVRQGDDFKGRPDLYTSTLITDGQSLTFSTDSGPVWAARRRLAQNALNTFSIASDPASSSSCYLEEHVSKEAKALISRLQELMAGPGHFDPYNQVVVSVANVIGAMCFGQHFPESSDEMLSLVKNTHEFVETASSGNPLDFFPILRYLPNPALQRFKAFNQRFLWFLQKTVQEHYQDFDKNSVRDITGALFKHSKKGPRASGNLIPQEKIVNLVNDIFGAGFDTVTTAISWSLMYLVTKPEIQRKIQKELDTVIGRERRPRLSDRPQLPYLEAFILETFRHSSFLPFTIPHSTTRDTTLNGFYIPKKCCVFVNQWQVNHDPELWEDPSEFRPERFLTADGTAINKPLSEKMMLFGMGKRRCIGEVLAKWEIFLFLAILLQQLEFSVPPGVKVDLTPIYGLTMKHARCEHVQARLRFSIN

[20] = Half-life is determined in monkey after intravenous administration at 1 mg/kg; assay type: ADME, organism-based; design: dose 1 mg/kg, route intravenous; conditions: cercopithecidae, in vivo; in short: as §2
[21] = Concentration maximum is determined in rat after oral administration at 5 mg/kg; conditions: in vivo
[22] = Bioavailability is determined in monkey after oral administration at 5 mg/kg; conditions: cercopithecidae, in vivo
[23] = Half-life is determined in dog after intravenous administration 1 mg/kg; assay type: ADME, organism-based, Canis lupus familiaris; design: dose 1 mg/kg, route intravenous; conditions: in vivo; in short: as §2
Cytochrome P450 2C9 = Cytochrome P450 2C9 (Homo sapiens, UniProt P11712)
Chain of Cytochrome P450 2C9 (P11712 whole entry): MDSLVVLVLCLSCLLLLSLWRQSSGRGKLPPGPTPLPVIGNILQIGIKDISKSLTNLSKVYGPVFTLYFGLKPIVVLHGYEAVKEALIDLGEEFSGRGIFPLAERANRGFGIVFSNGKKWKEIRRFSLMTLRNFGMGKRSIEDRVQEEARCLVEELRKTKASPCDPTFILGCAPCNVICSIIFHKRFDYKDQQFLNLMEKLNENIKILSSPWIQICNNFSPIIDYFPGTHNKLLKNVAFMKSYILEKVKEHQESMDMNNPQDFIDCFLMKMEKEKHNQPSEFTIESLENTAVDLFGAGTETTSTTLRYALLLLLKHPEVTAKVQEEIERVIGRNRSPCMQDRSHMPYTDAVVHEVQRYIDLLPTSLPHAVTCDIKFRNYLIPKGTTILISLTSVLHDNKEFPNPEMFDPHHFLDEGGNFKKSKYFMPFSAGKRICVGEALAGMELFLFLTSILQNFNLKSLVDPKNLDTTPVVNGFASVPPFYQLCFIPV

[24] = Concentration maximum is determined in dog after oral administration 5 mg/kg; conditions: in vivo
[25] = Steady state volume of distribution in rat after intravenous administration 1 mg/kg; assay type: ADME, organism-based; design: dose 1 mg/kg, route intravenous; conditions: in vivo, read-out: Vss; in short: as §2
Cytochrome P450 3A4 [26] = target: T3, Cytochrome P450 3A4; assay: Inhibitory concentration (1.5 mM) against human CYP450 3A4 dissolved in acetonitrile/methanol using 7-Benzyloxy-quinoline (BQ) as fluorogenic substrate
[27] = Bioavailability is determined in rat after oral administration at 5 mg/kg; conditions: in vivo
[28] = Half-life is determined in rat after intravenous administration at 1 mg/kg; assay type: ADME, organism-based; design: dose 1 mg/kg, route intravenous; conditions: in vivo; in short: as §2
[29] = Clearance is determined in dog after intravenous administration at 1 mg/kg; assay type: ADME, organism-based, Canis lupus familiaris; design: dose 1 mg/kg, route intravenous; conditions: in vivo; in short: as §2
Cytochrome P450 2C19 = Cytochrome P450 2C19 (Homo sapiens, UniProt P33261); assay: Inhibitory concentration (1.5 mM) against human CYP450 2C19 dissolved in acetonitrile/methanol
Chain of Cytochrome P450 2C19 (P33261 whole entry): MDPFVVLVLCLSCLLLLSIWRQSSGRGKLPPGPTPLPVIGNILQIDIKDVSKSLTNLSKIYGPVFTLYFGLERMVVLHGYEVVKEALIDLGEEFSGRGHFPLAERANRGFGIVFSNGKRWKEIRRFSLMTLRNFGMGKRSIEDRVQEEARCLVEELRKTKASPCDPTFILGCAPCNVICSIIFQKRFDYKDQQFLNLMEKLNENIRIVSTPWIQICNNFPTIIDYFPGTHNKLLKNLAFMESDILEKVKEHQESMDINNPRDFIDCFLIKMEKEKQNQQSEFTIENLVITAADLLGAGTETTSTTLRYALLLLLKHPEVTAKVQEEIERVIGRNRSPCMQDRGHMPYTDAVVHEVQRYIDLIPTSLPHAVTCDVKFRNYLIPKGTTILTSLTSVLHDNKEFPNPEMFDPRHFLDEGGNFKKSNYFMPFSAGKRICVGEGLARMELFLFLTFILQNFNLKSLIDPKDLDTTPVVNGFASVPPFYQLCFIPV

CCc1cc(C(=O)O)ccc1OCCc1cnc2c(c1)C(=O)N(C)c1cccnc1N2CC
EC50 [1]: 24 nM | IC50 [2]: 19 nM | EC50 [3]: 2.2 nM | IC50 [4]: 430 nM

CCN1c2ncc(CCOc3ccc(C(=O)O)cc3C)cc2C(=O)N(C)c2ccc(OC)nc21
EC50 [1]: 15 nM | IC50 [2]: 15 nM | EC50 [3]: 1.9 nM | IC50 [4]: 300 nM

CCN1c2ncc(CCOc3ccc(C(=O)O)cc3C)cc2C(=O)N(C)c2ccc(F)nc21
Antiviral activity (C8166 [5]): 3 nM | Antiviral activity (C8166 [6]): 27 nM | Antiviral activity (C8166 [7]): 2 nM | Antiviral activity (C8166 [8]): 4 nM | EC50 [1]: 14 nM | IC50 [2]: 15 nM | EC50 [3]: 1.5 nM | Antiviral activity (C8166 [9]): 27 nM | IC50 [4]: 150 nM

CCN1c2ncc(CCOc3ccc4c(C(=O)O)cccc4c3)cc2C(=O)N(C)c2cccnc21
IC50 [2]: 63 nM | IC50 [4]: 4000 nM

CCN1c2ncc(CCOc3ccc4cc(C(=O)O)ccc4c3)cc2C(=O)N(C)c2cccnc21
IC50 [2]: 14 nM | IC50 [4]: 1100 nM

CCN1c2ncc(CCOc3ccc(CC(=O)O)cc3C)cc2C(=O)N(C)c2cccnc21
half-life at 10 µM (in vitro): 3.6 h | EC50 [1]: 139 nM | IC50 [2]: 23 nM | EC50 [3]: 12 nM | Caco-2 A-B (Caco-2): 1.84e-05 cm/s | IC50 [4]: 370 nM

CCN1c2ncc(CCOc3ccc(CCC(=O)O)cc3C)cc2C(=O)N(C)c2cccnc21
half-life at 10 µM (in vitro): 3.43 h | EC50 [1]: 101 nM | IC50 [2]: 22 nM | EC50 [3]: 5.5 nM | Caco-2 A-B (Caco-2): 4.69e-05 cm/s | IC50 [4]: 200 nM

CCN1c2ncc(CCOc3cccc4c(C(=O)O)cccc34)cc2C(=O)N(C)c2cccnc21
IC50 [2]: 60 nM | IC50 [4]: 550 nM

CCN1c2ncc(CCOc3ccc(C(=O)O)cc3C)cc2C(=O)N(C)c2cccnc21
clearance [10]: 7.1 mL/min/kg | half-life at 10 µM (in vitro): 2.23 h | Cmax [11]: 1.5 µM | clearance [12]: 24 mL/min/kg | Antiviral activity (C8166 [5]): 4 nM | Vd [13]: 2.5 L/kg | IC50 (Cytochrome P450 2D6): > 30000 nM | IC50 (Cytochrome P450 3A4 [14]): 24000 nM | Antiviral activity (C8166 [6]): 36 nM | Vd [15]: 1 L/kg | AUC [16]: 3.4 uMh | bioavailability [17]: 115% | Antiviral activity (C8166 [7]): 5 nM | Antiviral activity (C8166 [8]): 5 nM | AUC [18]: 20 uMh | AUC [19]: 12 uMh | EC50 [1]: 15 nM | IC50 [2]: 17 nM | IC50 (Cytochrome P450 1A2): > 30000 nM | half-life [20]: 1.3 h | Cmax [21]: 6.5 µM | EC50 [3]: 1.6 nM | bioavailability [22]: 43% | Antiviral activity (C8166 [9]): 172 nM | half-life [23]: 5.9 h | Caco-2 A-B (Caco-2): 2.75e-05 cm/s | IC50 (Cytochrome P450 2C9): 10000 nM | Cmax [24]: 16 µM | Vd [25]: 4.6 L/kg | IC50 (Cytochrome P450 3A4 [26]): > 30000 nM | bioavailability [27]: 46% | half-life [28]: 11 h | clearance [29]: 10 mL/min/kg | IC50 (Cytochrome P450 2C19): 2000 nM | IC50 [4]: 221 nM

CCN1c2ncc(CCOc3ccc(C(=O)O)cc3Br)cc2C(=O)N(C)c2cccnc21
EC50 [1]: 35 nM | IC50 [2]: 18 nM | EC50 [3]: 3.2 nM | IC50 [4]: 300 nM

CCN1c2ncc(CCOc3ccc(C(=O)O)cc3C)cc2C(=O)N(C)c2ccc(C)nc21
EC50 [1]: 33 nM | IC50 [2]: 19 nM | EC50 [3]: 1.3 nM | IC50 [4]: 280 nM

CCN1c2ncc(CCOc3ccc(C(=O)O)cc3C)cc2C(=O)N(C)c2ccc(Cl)nc21
EC50 [1]: 8.1 nM | IC50 [2]: 10 nM | EC50 [3]: 1.6 nM | IC50 [4]: 64 nM

CCN1c2ncc(CCOc3ccc(C(=O)O)c4ccccc34)cc2C(=O)N(C)c2cccnc21
IC50 [2]: 27 nM | IC50 [4]: 194 nM

CCN1c2ncc(CCOc3ccc(C(=O)O)cc3)cc2C(=O)N(C)c2cccnc21
half-life at 10 µM (in vitro): 1.27 h | EC50 [1]: 162 nM | IC50 [2]: 95 nM | EC50 [3]: 3.3 nM | IC50 [4]: 4480 nM
